ChEMBL document CHEMBL5108074 (J Med Chem, 2022)

How the values were obtained:
[1] = Apparent permeability of the compound across apical side to basolateral side in human Caco-2 cells incubated for 1 hr by LC-MS/MS analysis; details: caco-2, 1 h
[2] = Thermodynamic solubility of the compound in FaSSGF at 1 mg/ml at pH 1.6 measured after 4 hrs; format: physicochemical; details: buffer, pH 1.6, 4 h
How it was run: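 Compound (nominal 1 or 100 mg/mL as free base) added to biorelevant medium preheated to 37 °C: FaSSGF at pH 1.6 or FaSSIF at pH 6.5. Vortexed, then shaken 4 h at 37 °C (~500 rpm). Centrifuged at 15000g for 10 min at 37 °C. Supernatant diluted and quantified against calibration standards. Crystalline material used where stated.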

[3] = Volume of distribution at steady state in Beagle dog at 1 mg/kg, po and 1 mg/kg, iv measured upto 24 hrs by LC-MS analysis; format: ADME, organism-based, Canis lupus familiaris; details: in vivo
[4] = Half life in Sprague-Dawley rat at 10 mg/kg, po and 1 mg/kg, iv measured upto 24 hrs by LC-MS analysis; format: ADME, organism-based; details: in vivo
How it was run: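 Male Sprague-Dawley rats, two per route, single dose. IV: 1 mg/kg given as 1 mL/kg of a nominal 1 mg/mL formulation in vehicle. PO: 10 mg/kg given as 5 mL/kg of a 2 mg/mL formulation. PK parameters from noncompartmental analysis. Clearance expressed relative to rat liver blood flow of 80 mL/min/kg.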

[5] = Half life in Beagle dog at 1 mg/kg, po and 1 mg/kg, iv measured upto 24 hrs by LC-MS analysis; format: ADME, organism-based, Canis lupus familiaris; details: in vivo
Cytochrome P450 2B6 = Cytochrome P450 2B6 (Homo sapiens, UniProt P20813); assay: Inhibition of CYP2B6 in human liver microsomes assessed as reduction in hydroxybupropion metabolite formation incubated for 30 mins in presence of NADPH by LC-MS/MS analysis; format: ADME, Microsome
Chain of Cytochrome P450 2B6 (P20813 whole entry): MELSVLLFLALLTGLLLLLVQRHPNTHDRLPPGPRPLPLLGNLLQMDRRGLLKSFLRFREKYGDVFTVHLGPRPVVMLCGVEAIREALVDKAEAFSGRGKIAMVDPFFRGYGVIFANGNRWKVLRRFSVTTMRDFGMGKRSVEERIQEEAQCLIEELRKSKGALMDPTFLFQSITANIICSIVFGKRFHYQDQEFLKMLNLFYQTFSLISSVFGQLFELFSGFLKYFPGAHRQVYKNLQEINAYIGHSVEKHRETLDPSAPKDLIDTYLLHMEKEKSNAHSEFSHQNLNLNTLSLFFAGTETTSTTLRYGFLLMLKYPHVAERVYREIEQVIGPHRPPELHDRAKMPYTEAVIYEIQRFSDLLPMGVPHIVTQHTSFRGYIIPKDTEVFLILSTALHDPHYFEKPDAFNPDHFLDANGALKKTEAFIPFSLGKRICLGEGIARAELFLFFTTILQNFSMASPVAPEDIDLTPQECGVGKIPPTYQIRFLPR

Cytochrome P450 2C9 = Cytochrome P450 2C9 (Homo sapiens, UniProt P11712); assay: Inhibition of CYP2C9 in human liver microsomes assessed as reduction in 4 hydroxy-diclofenac metabolite formation incubated for 30 mins in presence of NADPH by LC-MS/MS analysis; format: ADME, Microsome
Chain of Cytochrome P450 2C9 (P11712 whole entry): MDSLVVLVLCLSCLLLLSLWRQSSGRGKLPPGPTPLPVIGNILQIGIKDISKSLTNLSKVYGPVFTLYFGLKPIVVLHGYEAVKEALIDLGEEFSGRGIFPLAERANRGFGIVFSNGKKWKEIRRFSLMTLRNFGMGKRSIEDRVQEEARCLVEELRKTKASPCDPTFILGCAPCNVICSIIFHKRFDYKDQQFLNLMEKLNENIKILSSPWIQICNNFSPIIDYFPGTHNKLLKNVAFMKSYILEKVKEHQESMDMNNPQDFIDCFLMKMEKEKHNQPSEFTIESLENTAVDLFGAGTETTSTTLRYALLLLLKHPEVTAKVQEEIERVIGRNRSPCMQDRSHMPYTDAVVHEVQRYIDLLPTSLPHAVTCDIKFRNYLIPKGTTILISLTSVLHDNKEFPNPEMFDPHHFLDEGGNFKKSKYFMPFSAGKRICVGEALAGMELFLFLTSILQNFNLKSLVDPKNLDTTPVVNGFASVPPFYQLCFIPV

Cytochrome P450 3A4 = Cytochrome P450 3A4 (Homo sapiens, UniProt P08684); assay: Inhibition of CYP3A4 in human liver microsomes assessed as reduction in 6beta-hydroxymidazolam metabolite formation using midazolam as substrate incubated for 30 mins in presence of NADPH by LC-MS/MS analysis; format: ADME, Microsome
Chain of Cytochrome P450 3A4 (P08684 whole entry): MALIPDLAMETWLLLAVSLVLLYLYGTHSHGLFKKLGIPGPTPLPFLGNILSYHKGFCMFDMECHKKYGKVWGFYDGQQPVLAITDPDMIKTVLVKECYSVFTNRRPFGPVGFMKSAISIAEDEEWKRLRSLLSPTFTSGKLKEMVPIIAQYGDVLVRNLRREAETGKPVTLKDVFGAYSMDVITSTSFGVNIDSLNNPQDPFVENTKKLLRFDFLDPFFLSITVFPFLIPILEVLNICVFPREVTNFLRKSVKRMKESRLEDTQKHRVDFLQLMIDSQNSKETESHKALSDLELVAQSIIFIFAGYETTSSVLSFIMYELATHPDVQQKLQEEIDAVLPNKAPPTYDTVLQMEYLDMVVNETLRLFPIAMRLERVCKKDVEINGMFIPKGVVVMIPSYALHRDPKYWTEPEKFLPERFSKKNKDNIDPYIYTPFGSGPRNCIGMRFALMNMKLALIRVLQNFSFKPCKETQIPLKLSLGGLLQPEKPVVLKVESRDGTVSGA

Kallikrein-1 = Kallikrein-1 (Homo sapiens, UniProt P06870); assay: Inhibition of human KLK1 preincubated for 5 mins followed by substrate addition by fluorometer analysis
Chain of Kallikrein-1 (P06870 whole entry): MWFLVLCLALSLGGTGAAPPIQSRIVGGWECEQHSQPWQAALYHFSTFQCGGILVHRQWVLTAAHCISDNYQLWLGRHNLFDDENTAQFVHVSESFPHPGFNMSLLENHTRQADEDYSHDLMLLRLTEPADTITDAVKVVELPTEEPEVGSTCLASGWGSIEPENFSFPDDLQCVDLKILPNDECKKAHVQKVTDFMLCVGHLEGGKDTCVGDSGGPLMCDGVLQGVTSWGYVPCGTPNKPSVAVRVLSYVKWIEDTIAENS

Coagulation factor XII = Coagulation factor XII (Homo sapiens, UniProt P00748); assay: Inhibition of human factor 12a preincubated for 5 mins followed by substrate addition by fluorometer analysis
Chain of Coagulation factor XII (P00748 20-372 limits assumed): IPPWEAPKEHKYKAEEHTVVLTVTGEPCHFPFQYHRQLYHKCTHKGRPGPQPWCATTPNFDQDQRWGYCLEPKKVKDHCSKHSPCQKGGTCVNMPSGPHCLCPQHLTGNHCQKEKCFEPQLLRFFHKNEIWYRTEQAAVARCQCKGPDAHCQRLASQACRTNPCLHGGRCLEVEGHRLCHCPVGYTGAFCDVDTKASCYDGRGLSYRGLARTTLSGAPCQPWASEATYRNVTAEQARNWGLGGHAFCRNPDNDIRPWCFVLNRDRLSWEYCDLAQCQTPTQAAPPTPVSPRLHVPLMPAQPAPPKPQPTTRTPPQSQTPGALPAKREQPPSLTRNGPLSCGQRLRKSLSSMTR
Chain of Coagulation factor XII (P00748 373-615 limits assumed): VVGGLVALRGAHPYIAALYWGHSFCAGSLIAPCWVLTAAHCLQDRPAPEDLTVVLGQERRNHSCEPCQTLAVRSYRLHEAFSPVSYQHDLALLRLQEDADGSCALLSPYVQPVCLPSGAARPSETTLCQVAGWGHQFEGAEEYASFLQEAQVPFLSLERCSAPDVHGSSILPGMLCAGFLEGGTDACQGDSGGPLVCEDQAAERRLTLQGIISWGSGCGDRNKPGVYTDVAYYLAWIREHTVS
How it was run: (§1)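 Each protease (commercial, typically purified from human plasma) was preincubated with inhibitor for 5 min, then a fluorogenic substrate specific to that enzyme was added. Cleavage was followed kinetically by fluorometry. IC50 came from a four-parameter logistic fit to the normalized rate of fluorescence increase.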

Trypsin = Trypsin (Homo sapiens, UniProt P07477+P07478+P35030); assay: Inhibition of human trypsin preincubated for 5 mins followed by substrate addition by fluorometer analysis; format: protein assay
How it was run: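 Human proteases, typically purified from plasma, preincubated with compound for 5 min. A protease-specific fluorogenic substrate was then added and cleavage followed kinetically on a fluorometer. IC50 from a four-parameter logistic fit to the normalized rate of fluorescence increase.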

Cathepsin D = Cathepsin D (Homo sapiens, UniProt P07339); assay: Inhibition of human Cathepsin D preincubated for 5 mins followed by substrate addition by fluorometer analysis
Chain of Cathepsin D (P07339 65-162 limits assumed): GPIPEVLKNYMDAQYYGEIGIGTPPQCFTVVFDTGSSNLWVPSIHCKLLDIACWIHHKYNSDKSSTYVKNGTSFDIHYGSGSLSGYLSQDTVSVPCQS
Chain of Cathepsin D (P07339 169-412 limits assumed): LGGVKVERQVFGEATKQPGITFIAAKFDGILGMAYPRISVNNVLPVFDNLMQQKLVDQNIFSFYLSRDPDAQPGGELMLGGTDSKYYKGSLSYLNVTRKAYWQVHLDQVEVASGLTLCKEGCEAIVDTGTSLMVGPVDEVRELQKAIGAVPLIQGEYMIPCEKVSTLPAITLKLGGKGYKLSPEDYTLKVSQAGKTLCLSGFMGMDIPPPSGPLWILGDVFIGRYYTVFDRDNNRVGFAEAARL

[6] = biological target: Tissue-type plasminogen activator (Homo sapiens, UniProt P00750); assay: Inhibition of human tissue plasminogen activator preincubated for 5 mins followed by substrate addition by fluorometer analysis; how it was run: as §1
Chain of Tissue-type plasminogen activator (P00750 whole entry): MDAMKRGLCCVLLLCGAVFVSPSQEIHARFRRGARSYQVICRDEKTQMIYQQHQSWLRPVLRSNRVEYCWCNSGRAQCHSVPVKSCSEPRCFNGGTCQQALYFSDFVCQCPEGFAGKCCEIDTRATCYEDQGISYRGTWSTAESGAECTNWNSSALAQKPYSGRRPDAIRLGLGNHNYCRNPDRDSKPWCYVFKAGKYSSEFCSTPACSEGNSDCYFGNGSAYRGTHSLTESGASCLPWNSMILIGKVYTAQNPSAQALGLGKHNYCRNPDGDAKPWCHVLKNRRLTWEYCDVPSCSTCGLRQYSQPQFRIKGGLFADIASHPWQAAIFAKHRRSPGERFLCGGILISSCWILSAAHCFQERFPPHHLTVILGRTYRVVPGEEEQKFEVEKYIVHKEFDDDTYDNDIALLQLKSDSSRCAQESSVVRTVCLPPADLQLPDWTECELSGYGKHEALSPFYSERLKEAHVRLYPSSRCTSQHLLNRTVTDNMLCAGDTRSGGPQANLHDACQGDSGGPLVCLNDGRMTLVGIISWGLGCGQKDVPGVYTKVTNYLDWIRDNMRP

For `COCc1nn(Cc2ccc(Cn3ccccc3=O)cc2)cc1C(=O)NCc1nccc(OC)c1F` [SEBETRALSTAT], the Papp [1] was 9 10^-6 cm/s, the Therm_solubility [2] was > 1000 µg/mL and the Vdss [3] was 0.65 L/kg. For the same molecule, the t1/2 [4] was 1 h, the t1/2 [5] was 1 h and the IC50 (Cytochrome P450 2B6) was > 25 µM. For the same molecule, the IC50 (Cytochrome P450 2C9) was > 25 µM, the IC50 (Cytochrome P450 3A4) was > 25 µM and the IC50 (Kallikrein-1) was > 40 µM. The IC50 (Coagulation factor XII) was > 40 µM, the IC50 (Trypsin) was > 40 µM and the IC50 (Cathepsin D) was > 10 µM. For the same molecule, the IC50 [6] was > 10 µM.
